PfHsp90 set2: growth inhibition of PfHsp90-expressing yeast, primary screen, antimalarial PfHsp90 inhibitor project, S. cerevisiae, BacTiter-Glo luminescence, single point, set 2; inhibition, % at 9.4 µM; AID 504621, 2011; actives 0.32% (n = 310,000); BacTiter-Glo ATP, 48 h; yeast lacking PDR1 and PDR3 efflux regulators;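 active = every replicate shows inhibition above about 80%, whatever the replicate mean, limit read from the data; inconclusive = mean inhibition reaches the set limit but some replicate falls short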
PvdQ inh: P. aeruginosa PvdQ acylase inhibitors, primary screen, biochemical, fluorescence, plate reader and imaging, single point; inhibition, % at 10 µM; actives 0.063% (n = 340,000); AID 488965, 2010; purified PvdQ acylase; PvdQ acylase [Pseudomonas aeruginosa LESB58]; in the data active = inhibition above about 30%, passing the limit was not always enough; inconclusive = no clear call, values can overlap the other calls
CaV13 ICDI inh: Disruptors of the CACNA1D IQ motif to Ca2+-dependent inactivation inhibitor domain association, primary screening, Förster resonance energy transfer in intact living …; HEK cells, CFP/YFP FRET ICDI-IQ, plate reader, 10 min; percent FRET-ratio fall versus neutral wells; inhibition, % at 12.3 µM; actives 0.098% (n = 340,000); AID 743397;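 active = mean replicate inhibition of at least 30% and at least 1% of replicates passing that level; inconclusive = only one of the two criteria is met; inactive = neither criterion is met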
T cruzi inh: inhibitors of intracellular T. cruzi growth, primary screen, luminescence, NIH3T3 host cells | T. cruzi beta-gal in NIH3T3, 90 h | inhibition, % (test concentration not listed) | actives 1.4% (n = 300,000) | AID 1885, 2009;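 active = mean inhibition across valid replicates above about 55%, limit read from the data; inconclusive = mean below that limit but half or more replicates reach it; inactive = mean below it, under half of replicates reach it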;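 also: signal also drops with host cell toxicity which is not excluded here; higher percent means less beta-gal luminescence so fewer parasites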
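Read-out: Parasite load inhibition, % | Test system: Mouse NIH/3T3 fibroblasts infected with β-gal-expressing T. cruzi Tulahuen C4 | Amount: 5,000 cells/well | Medium: DMEM, 2% fetal bovine serum | Signal: GalScreen β-gal luminescence, detergent lysis, 60 min | Timing: 3 h attach, ≥90 h co-culture | Also added: Tulahuen C4 trypomastigotes, 5000/well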
HSF-1 act: HSF-1 activators, primary screen, NIH3T3-HGL cells, MG132 stress, luminescence, single point. actives 1.7% (n = 300,000). NIH3T3-HGL HSF-1 luciferase reporter, 8 h; 100% = twice DMSO control signal. AID 504408, 2011. activation, % at 9 µM;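 active = mean replicate activation of at least 50% with a set share of replicates each reaching 50%; inconclusive = only one of those two conditions met; inactive = mean below 50% and too few replicates reaching it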
Glyco luc inh: increase of ERlucT glycosylation luciferase signal, primary screen, N-linked glycosylation inhibitor project, D54 ERlucT cells, luminescence, set 2 | D54 ERlucT glycosylation luciferase reporter, 24 h; percent of 100 nM tunicamycin response | reporter increase, % at 12.5 µM | actives 0.23% (n = 360,000) | AID 588692, 2011;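 active = mean luciferase reporter signal, scaled so untreated is 0 and the glycosylation-blocking control 100, at or above a set limit in every replicate; inconclusive = mean reaches the limit but not every replicate does; inactive = mean below the limit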;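 also: luciferase carries N-glycosylation sites so blocking glycosylation raises the light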
Of the large screens only hits and unclear results are named; the others gave an inactive call. Only some compounds are listed: those with a hit (about 3% of all), similar ones and a draw of the others.

CCCN1CCC2(CC1)C(C#N)=C(N)Oc1c2sc2nc(C)cc(C)c12	none
CC(C)c1ccc(/C=N/n2nnnc2Nc2ccccc2)cc1	HSF-1 act 55.3 (no result: CaV13 ICDI inh)
CCOc1ccc(C(=O)C(CCC(CN(C)C)C(=O)c2ccc(OCC)cc2)CN(C)C)cc1 (centres undefined)	none
Cc1ccc(/C=N/Nc2nnc(Cl)c3ccccc23)cc1	HSF-1 act 65
COC(=O)C1=C(C)N(Cc2ccccc2C(F)(F)F)C(=NCc2ccc3c(c2)OCO3)NC1c1ccc(Cl)cc1 (centres undefined)	none (no result: PfHsp90 set2, PvdQ inh, T cruzi inh, HSF-1 act, Glyco luc inh)
COc1ccc(C2CC(=O)C(c3cc(OC)c(OC)c(OC)c3)=CN2Cc2ccccc2)cc1 (centres undefined)	none (no result: PfHsp90 set2, PvdQ inh, T cruzi inh, HSF-1 act, Glyco luc inh)
O=S(=O)(NCc1ccc(Cl)cc1)c1ccc(Br)cc1C1CC[C@@H](O)C1 (some centres undefined)	none (no result: PfHsp90 set2, PvdQ inh, T cruzi inh, HSF-1 act, Glyco luc inh)
Oc1[nH]c2ccccc2c1N=Nc1ccccn1	none (no result: T cruzi inh, HSF-1 act)
CCOC(=O)c1cc([N+](=O)[O-])cc([N+](=O)[O-])c1Sc1ncnc2nc[nH]c12	PfHsp90 set2 107, Glyco luc inh 99 (no result: T cruzi inh, HSF-1 act)
Cc1ccc2cc3cc(C(=O)NCc4ccco4)oc3nc2c1	HSF-1 act 64
CCOC(=O)c1sc2c(c1C)c(=O)n(Cc1ccccc1)c(=O)n2CCN(C)C	T cruzi inh 59
Cc1cc(C)c(CN2CCCC(CNC(=O)c3ccc(F)cc3)C2)c(-n2cccn2)c1 (centres undefined)	none
O=C1C2CCCCN2C(=O)N1CCCN1CCN(c2ccc(F)cc2)CC1 (centres undefined)	HSF-1 act 57
COc1cc(-c2nnc(SC/C=C/c3ccccc3)n2N)cc(OC)c1OC	HSF-1 act 79.2
Cc1ccc(N(NC(=O)C(O)(c2ccccc2)c2ccccc2)C(=O)CCl)cc1	HSF-1 act 75.4
COc1ccc2c(c1)c(C(=O)N/N=C/c1cccc(Br)c1)c(C)n2C	T cruzi inh 55
Cn1cccc1C(=O)C(=O)Nc1ccc(Cl)cc1	none
Brc1cccc(CNCc2ccncc2)c1	none
CCOc1ccc(C(C(=O)NCCC(C)C)N(CCO)C(=O)c2snc(C(N)=O)c2N)cc1 (centres undefined)	none
COc1ccc(C(=O)Nc2ccc3ccccc3c2)c(OC)c1	none
Clc1ccc2c(-c3ccccc3)nc(-c3cccs3)nc2c1	none (no result: PfHsp90 set2, PvdQ inh, T cruzi inh, HSF-1 act, Glyco luc inh)
Cc1cc(C(=O)NCc2ccc3c(c2)OCO3)ccc1[N+](=O)[O-]	none
COc1cc(C)ccc1OCc1cc(C(=O)N(Cc2nccn2C)C(C)C)no1	HSF-1 act 58
COc1cccc(NC(=O)c2cc3cccc(OC)c3o/c2=N\O)c1	HSF-1 act 59 (no result: PfHsp90 set2, PvdQ inh, CaV13 ICDI inh, Glyco luc inh)
Cc1ccc(/C=N/n2c(C)nnc2C)o1	none
Cc1cccc(Cl)c1OCCCCn1ccnc1	T cruzi inh 66
CCOC(=O)C1=CCN(S(=O)(=O)c2cccc(Cl)c2)C1c1ccc(Cl)c(Cl)c1 (centres undefined)	none (no result: PfHsp90 set2, PvdQ inh, T cruzi inh, HSF-1 act, Glyco luc inh)
CC/C(=N\n1nnnc1Nc1ccccc1)c1ccccc1	none (no result: PfHsp90 set2)
CCOC(=O)c1cc2c(=O)n3ccccc3nc2n(Cc2ccco2)c1=NC(=O)c1ccc(OC)cc1	none
CC1=NOC(=O)/C1=C/c1ccc(-c2ccc(Cl)cc2)o1	PfHsp90 set2 105 (no result: CaV13 ICDI inh, T cruzi inh, HSF-1 act)
Clc1ccccc1OCCCn1ccnc1	none
COc1cccc(CN(C)CC(=O)Nc2cccc3ccccc23)c1	none
O=C(NCc1ccc(Cl)nc1)c1ccc2nc([C@@H]3O[C@H](CO)[C@H](O)[C@H](O)[C@H]3O)[nH]c2c1	none (no result: PfHsp90 set2, PvdQ inh, T cruzi inh, HSF-1 act)
O=C(Nc1nc(-c2cc3ccccc3o2)cs1)c1ccc(S(=O)(=O)N2CCCC2)cc1	T cruzi inh 66
O=C(NCc1ccco1)c1cnn2c(C(F)F)cc(-c3ccccc3)nc12	none
O=C(N[C@H](C(=O)N1CCC[C@H]1C(=O)NCCc1ccccc1Cl)c1ccccc1)C1CC1	none (no result: PfHsp90 set2, PvdQ inh, T cruzi inh, HSF-1 act, Glyco luc inh)
CCCCCCCCN1C(=O)[C@@H](CC(=O)NCc2cccc(C(F)(F)F)c2)C[C@@]2(C(=O)OC)C1=C[C@H](C1CCCC1)O[C@@H]2C	none (no result: PfHsp90 set2, PvdQ inh, T cruzi inh, HSF-1 act, Glyco luc inh)
CCCCN1C=C(C(=O)OC)C(c2ccccc2Cl)C(C(=O)OC)=C1	CaV13 ICDI inh active
O=C(c1ccccc1)C(CCC(CN1CCOCC1)C(=O)c1ccccc1)CN1CCOCC1 (centres undefined)	HSF-1 act 86
N#C/C(=C\c1cccnc1)c1nc2c(s1)CCCC2	HSF-1 act 107
Cc1nc(NC(=O)c2ccccc2)sc1-c1csc(NCCc2ccccc2)n1	T cruzi inh 68.6
COC(=O)C1=C(C)N(Cc2ccc(C(F)(F)F)cc2)C(=NCc2cccc(C(F)(F)F)c2)NC1c1ccccc1C(F)(F)F (centres undefined)	none (no result: PfHsp90 set2, PvdQ inh, T cruzi inh, HSF-1 act, Glyco luc inh)
CC1CCCCN1c1nc(-c2ccncc2)nc2ccccc12 (centres undefined)	T cruzi inh 59.8
Cc1cc2c(c(=O)o1)[C@@]1(C(=O)Nc3ccccc31)C1=C(CCCC1=O)O2	none (no result: PfHsp90 set2, PvdQ inh, T cruzi inh, HSF-1 act, Glyco luc inh)
Nc1nc(-c2ccc(Cl)cc2)c(N=Nc2ccc(S(=O)(=O)N3CCOCC3)cc2)s1	T cruzi inh 59
Cc1ccccc1C(=O)N[C@@H](Cc1cccnc1)C(=O)N1CCC[C@H]1C(=O)NCCc1ccccc1Cl	none (no result: PfHsp90 set2, PvdQ inh, T cruzi inh, HSF-1 act, Glyco luc inh)
NC(=O)c1c(NC(=O)Cc2ccccc2)sc2c1CCN(Cc1ccccc1)C2	CaV13 ICDI inh 40, HSF-1 act 62
Cc1cc(C(=O)Nc2ccc3c(c2)CCC3)ccc1[N+](=O)[O-]	HSF-1 act 55.0 (no result: PfHsp90 set2, PvdQ inh)
Cc1ccc2cc(CCNC(=O)c3cccs3)c(=O)[nH]c2c1	none (no result: T cruzi inh, HSF-1 act)
CC(C)C[C@H]1CN(CCCC[C@H]2CNC(=O)C(=O)N2CC2CCCCC2)C(=O)C(=O)N1CCc1ccc(O)cc1	none (no result: PfHsp90 set2, PvdQ inh, T cruzi inh, HSF-1 act, Glyco luc inh)
O=C(NC(=S)NNC(=O)[C@H]1C[C@@H]1c1ccccc1)c1cccc(F)c1	T cruzi inh 58.3
Cc1ccc(C(=O)OCC(=O)N2CCOCC2)cc1	none
Cc1nn(-c2ccccc2)c2c1C(c1ccncc1)C(C#N)=C(N)O2 (centres undefined)	none (no result: CaV13 ICDI inh)
COc1ccc(S(=O)(=O)NCC(c2cccnc2)N2CCN(Cc3ccccc3)CC2)cc1C (centres undefined)	T cruzi inh 57.0
O=C(Nc1ccc(NC(=O)c2ccc(Cl)c(S(=O)(=O)N3CCOCC3)c2)cc1)c1ccccc1	none
COc1ccccc1/C=C/CN1CCCC(CCC(=O)NCc2ccc(F)c(F)c2)C1 (centres undefined)	T cruzi inh 67.6
